Results collected from several papers.
Protocols differ between the studies behind these lines.
Target: Hormonally up-regulated neu tumor-associated kinase (HUNK, Homo sapiens, UniProt P57058)
Residues used in one study (P57058 1-714): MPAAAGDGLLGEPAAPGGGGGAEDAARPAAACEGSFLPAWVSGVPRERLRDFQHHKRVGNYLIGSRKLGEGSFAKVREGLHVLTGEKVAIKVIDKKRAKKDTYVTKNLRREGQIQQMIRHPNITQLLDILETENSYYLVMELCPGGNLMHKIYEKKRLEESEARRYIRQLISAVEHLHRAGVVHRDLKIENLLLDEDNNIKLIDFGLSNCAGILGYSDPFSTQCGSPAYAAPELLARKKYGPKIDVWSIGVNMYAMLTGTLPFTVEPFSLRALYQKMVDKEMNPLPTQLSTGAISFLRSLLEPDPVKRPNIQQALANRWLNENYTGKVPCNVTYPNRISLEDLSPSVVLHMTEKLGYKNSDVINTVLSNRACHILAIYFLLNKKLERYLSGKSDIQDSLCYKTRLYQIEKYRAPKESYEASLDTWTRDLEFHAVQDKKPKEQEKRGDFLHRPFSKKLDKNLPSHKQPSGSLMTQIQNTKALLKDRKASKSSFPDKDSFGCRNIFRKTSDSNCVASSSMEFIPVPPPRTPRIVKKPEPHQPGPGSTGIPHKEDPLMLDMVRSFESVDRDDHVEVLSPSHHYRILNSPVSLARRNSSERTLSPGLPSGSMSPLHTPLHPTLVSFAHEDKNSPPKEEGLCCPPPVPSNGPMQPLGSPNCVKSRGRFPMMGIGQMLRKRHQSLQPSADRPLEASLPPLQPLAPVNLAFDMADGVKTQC

Structure (SMILES)	test	conditions	remaining binding [%]
c1cncc(-c2cccc(Nc3nccc(NC4CCCCC4)n3)c2)c1	binding, competition with immobilised ligand	10 µM	100
C[C@H]1CCN(c2nccc(-c3cnn4ncccc34)n2)C1	binding	1 µM	100
FC(F)(F)Oc1cccc(-c2cnc3ccc(-c4ccncc4)nn23)c1	cell-free assay, competition with immobilised ligand	5 µM	96
O=C(O)c1cc(-c2ccc(C3CCNCC3)cc2)c2ccc(-c3ccc(C(F)(F)F)cc3)cc2c1	cell-free assay, competition with immobilised ligand	1 µM	100
O=C(c1ccc(Nc2ncc(Cl)c(-c3ccc(Cl)s3)n2)cc1)N1CCC(N2CCCC2)CC1	binding, competition with immobilised ligand	1 µM	100
COc1cc(-c2cn(C3CCc4ccccc4N(CC(F)(F)F)C3=O)nn2)ccc1-n1ccc(C)n1 (stereo not shown)	cell-free assay, competition with immobilised ligand	1 µM	100
COc1ccnn2ncc(-c3ccnc(N(C)C)n3)c12	binding	1 µM	100
O=C(NCCCN1CCOCC1)c1ccc(Nc2ncc(Cl)c(-c3ccc(Cl)s3)n2)cc1	binding, competition with immobilised ligand	1 µM	100
Cc1cnn2ncc(-c3ccnc(N(C)C)n3)c2c1	binding	1 µM	100
COc1cnc(Nc2cccc(S(N)(=O)=O)c2)nc1N1CCN(c2ccccc2)C(=O)C1	binding, competition with immobilised ligand	1 µM	100
CCCOc1ccc([C@@H]2[C@@H](C(=O)O)[C@H](c3ccc4c(c3)OCO4)CN2CC(=O)Nc2c(CC)cccc2CC)cc1	cell-free assay, competition with immobilised ligand	1 µM	70
O=C(Nc1c[nH]nc1C(=O)NC1CCNCC1)c1cc(F)cc(F)c1	binding, competition with immobilised ligand	1 µM	100
Cc1cc(C)c(-n2ccn3nc(-c4cccnc4)cc23)cc1NC(=O)c1cc(C#N)cc(S(F)(F)(F)(F)F)c1	cell-free assay, competition with immobilised ligand	0.1 µM	83
c1cnn2ncc(-c3ccnc(N4CCC45COC5)n3)c2c1	binding	1 µM	92
NS(=O)(=O)c1cc(NC(=O)Cc2ccccc2)ccc1Oc1cccc(Cl)c1	cell-free assay, competition with immobilised ligand	1 µM	84
CN(C)c1nccc(-c2cnn3ncccc23)n1	binding	1 µM	100
Cc1cnc(Nc2ccc(C(=O)N3CCC(N4CCCC4)CC3)cc2)nc1-c1cc2ccccc2s1	binding, competition with immobilised ligand	1 µM	100
CCC(=O)N[C@H]1CC[C@@H](C(=O)N(C)c2ccc(-c3nc4ccccc4o3)cc2)C1	cell-free assay, competition with immobilised ligand	1 µM	100
CN(CCCC(F)(F)F)c1nccc(-c2cnn3ncccc23)n1	binding	1 µM	80
C=CC(=O)N1CCC(C(=O)NCC(=O)N2CCN(c3nc(-c4cnc(N)nc4C(F)F)nc(N4CCOCC4)n3)CC2)CC1	binding, competition with immobilised ligand	1 µM	79
N[C@H]1CCN(c2nccc(-c3cnn4ncccc34)n2)C1	binding	1 µM	82
C[C@@H](c1ccc(-n2cnc3c(N)ncnc32)cc1)N1CCc2nn(C)c(Cc3ccccc3)c2C1=O	binding, competition with immobilised ligand	0.1 µM	79
